From ChEMBL document CHEMBL1124257, “An examination of O-2-isocephems as orally absorbable antibiotics” (J Med Chem, 1988) come the findings set out here.

In one data set the test system is Proteus mirabilis. The experiment in a line: Minimum inhibitory concentration (MIC) against Proteus mirabilis by 2-fold microdilution technique. Format: functional. The method in brief:
(§1)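 For each organism, an overnight culture was grown in Mueller-Hinton broth at 37 °C. Twofold microtiter dilutions in Nutrient Broth covered 0.005–125 µg/mL. Each well received about 10^4 organisms, and plates were incubated 18 h at 37 °C. MIC was the lowest concentration giving no visible growth.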
For orientation: Broth dilution looks for growth in wells or tubes with falling amounts of substance.

Data set [1] has as its system Streptococcus pneumoniae. Description: Minimum inhibitory concentration (MIC) against Streptococcus pneumoniae by 2-fold microdilution technique. In kind it is functional. Particulars: Streptococcus pneumoniae; read-out: MIC. The method in brief:
as §1

Data set [2] deals with Escherichia coli. Description: Minimum inhibitory concentration (MIC) against Escherichia coli by 2-fold microdilution technique. Format: functional. The method in brief:
as §1

Another data set relates to Staphylococcus aureus. The experiment in a line: Minimum inhibitory concentration (MIC) against Staphylococcus aureus by 2-fold microdilution technique. In kind it is functional. The following applies: Staphylococcus aureus; read-out: MIC. The procedure, abridged: as §1
Another data set concerns Enterococcus faecalis. The experiment in a line: Minimum inhibitory concentration (MIC) against Streptococcus faecalis by 2-fold microdilution technique. In kind it is functional. The following applies: Enterococcus faecalis; read-out: MIC. The method in brief: as §1
Another data set relates to Klebsiella pneumoniae. The experiment in a line: Minimum inhibitory concentration (MIC) against Klebsiella pneumoniae by 2-fold microdilution technique. In kind it is functional. The method in brief: as §1
The subject of the next data set is Streptococcus pyogenes. Description: Minimum inhibitory concentration (MIC) against Streptococcus pyogenes by 2-fold microdilution technique. Format: functional. Particulars: Streptococcus pyogenes; read-out: MIC. The procedure, abridged:
as §1

Data set [3] has as its system Escherichia coli. The experiment in a line: Minimum inhibitory concentration (MIC) […] against Escherichia coli. Format: functional. The method in brief: as §1
Data set [4] deals with Escherichia coli. Description: Protective dose (PD50) against Escherichia coli infected mice. Particulars: read-out: PD50. Format: functional. The method in brief:
(§2)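 Male Swiss-Webster mice (20 ± 2 g) were challenged intraperitoneally with enough bacteria to kill untreated controls within 72 h. Drug was given orally by gavage twice: at 0 and 2 h after E. coli challenge, or at 1 and 3.5 h after S. pneumoniae challenge. PD50 is the dose in mg/kg per dose that protects 50% of animals.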

The subject of data set [5] is Streptococcus pneumoniae. The experiment in a line: Minimum inhibitory concentration (MIC) […] against Streptococcus pneumoniae. In kind it is functional. The procedure, abridged: as §1
For another data set, the system named is Haemophilus influenzae. Description: Minimum inhibitory concentration (MIC) against Haemophilus influenzae by 2-fold microdilution technique. In kind it is functional. The following applies: Haemophilus influenzae; read-out: MIC. The method in brief:
as §1

The test system of data set [6] is Streptococcus pneumoniae. The experiment in a line: Protective dose (PD50) against Streptococcus pneumoniae infected mice. Format: functional. Particulars: Streptococcus pneumoniae; read-out: PD50. The procedure, abridged:
as §2

Data set [7] in a line: Cmax was measured in mice after an oral dose of 50 mg/kg. In kind it is ADME, organism-based. More on the design: dose 50 mg/kg, route oral. Particulars: mouse, in vivo. The method in brief:
(§3)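 Male Swiss-Webster mice (20 ± 2 g) were given a single 50 mg/kg oral dose by gavage. Blood concentrations and urine levels were measured by microbiological assay, and urinary recovery was taken over 0–6 h.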

The species entered for data set [8] is Mus musculus. Description: Percentage of dose recovered after 0-6 hr in the urine of mice was measured. Format: ADME, organism-based. The following applies: in vivo. The procedure, abridged: as §3
Data set [9] concerns Mus musculus. The experiment in a line: Area under curve(AUC) was measured in mice after oral administration. Format: ADME, organism-based. More on the design: concentration or dose not given beside the values; unit not given here. The following applies: in vivo. The procedure, abridged:
as §3

Data set [10] is described as follows: Half life was measured. In kind it is ADME. The method in brief: as §3
The mark [11] stands for this setting: Proteus mirabilis, read-out: MIC.
The mark [12] stands for this setting: Escherichia coli, read-out: MIC.
Where [13] appears, read: Klebsiella pneumoniae, read-out: MIC.
Setting [14] is: Streptococcus pneumoniae, read-out: MIC.

The structures appear in SMILES notation. Converted amounts (≈) assume the structure as drawn. Bounds are passed on as bounds.

For `CCCC1=C(C(=O)O)N2C(=O)[C@@H](NC(=O)[C@H](N)c3ccc(O)cc3)[C@H]2CO1`, the MIC turned out to be 4 µg/mL (≈ 10.7 µM) in the data set on Proteus mirabilis (setting [11]); 0.008 µg/mL (≈ 0.0213 µM) in the data set on Streptococcus pneumoniae [1]; 2 µg/mL (≈ 5.33 µM) in the data set on Escherichia coli [2] (setting [12]); 0.06 µg/mL (≈ 0.16 µM) in the data set on Staphylococcus aureus; 0.03 µg/mL (≈ 0.0799 µM) in the data set with Enterococcus faecalis; 16 µg/mL (≈ 42.6 µM) in the data set with Klebsiella pneumoniae (setting [13]). Further, the MIC in the data set on Streptococcus pyogenes is 0.004 µg/mL (≈ 0.0107 µM).

As for `N[C@@H](C(=O)N[C@@H]1C(=O)N2C(C(=O)O)=C(/C=C\C(F)(F)F)OC[C@H]12)c1ccc(O)cc1` (relative stereo), the MIC came to 2 µg/mL (≈ 4.68 µM) in the data set with Escherichia coli [3] (setting [12]); 0.016 µg/mL (≈ 0.0374 µM) with Streptococcus pneumoniae [5] (setting [14]); 16 µg/mL (≈ 37.4 µM) with Proteus mirabilis (setting [11]); 2 µg/mL (≈ 4.68 µM) in the data set on Haemophilus influenzae; 0.016 µg/mL (≈ 0.0374 µM) with Streptococcus pneumoniae [1]; 2 µg/mL (≈ 4.68 µM) with Escherichia coli [2] (setting [12]). The MIC is 0.5 µg/mL (≈ 1.17 µM) in the data set on Staphylococcus aureus, 0.06 µg/mL (≈ 0.14 µM) with Enterococcus faecalis, 32 µg/mL (≈ 74.9 µM) with Klebsiella pneumoniae (setting [13]) and 0.008 µg/mL (≈ 0.0187 µM) with Streptococcus pyogenes. For the same molecule, the ED50 with Escherichia coli [4] is > 50 mg/kg; in the data set on Streptococcus pneumoniae [6], 2.7 mg/kg.

Turning to `N[C@@H](C(=O)N[C@@H]1C(=O)N2C(C(=O)O)=C(/C=C/C(F)(F)F)OC[C@H]12)c1ccc(O)cc1`, the MIC in the data set with Escherichia coli [3] (setting [12]) worked out at 4 µg/mL (≈ 9.36 µM); in the data set on Streptococcus pneumoniae [5] (setting [14]), 0.016 µg/mL (≈ 0.0374 µM); in the data set on Proteus mirabilis (setting [11]), 16 µg/mL (≈ 37.4 µM); in the data set on Haemophilus influenzae, 2 µg/mL (≈ 4.68 µM); in the data set on Streptococcus pneumoniae [1], 0.016 µg/mL (≈ 0.0374 µM); in the data set with Escherichia coli [2] (setting [12]) it was 4 µg/mL (≈ 9.36 µM). In addition, the MIC worked out at 0.5 µg/mL (≈ 1.17 µM) with Staphylococcus aureus, 0.13 µg/mL (≈ 0.304 µM) in the data set with Enterococcus faecalis, 16 µg/mL (≈ 37.4 µM) in the data set with Klebsiella pneumoniae (setting [13]) and 0.008 µg/mL (≈ 0.0187 µM) in the data set on Streptococcus pyogenes. The ED50 with Escherichia coli [4] is > 50 mg/kg; in the data set with Streptococcus pneumoniae [6], > 12.5 mg/kg.

With `N[C@@H](C(=O)N[C@@H]1C(=O)N2C(C(=O)O)=C(Cl)CS[C@H]12)c1ccccc1.O` [CEFACLOR], the MIC in the data set with Proteus mirabilis (setting [11]) amounted to 0.25 µg/mL; in the data set with Haemophilus influenzae, 1 µg/mL; in the data set on Streptococcus pneumoniae [1], 0.5 µg/mL; in the data set with Escherichia coli [2] (setting [12]), 1 µg/mL; with Staphylococcus aureus, 0.25 µg/mL; with Enterococcus faecalis, 16 µg/mL. In addition, the MIC turned out to be 1 µg/mL in the data set with Klebsiella pneumoniae (setting [13]) and 0.25 µg/mL in the data set with Streptococcus pyogenes.

In the case of `CC1=C(C(=O)O)N2C(=O)[C@@H](NC(=O)[C@H](N)c3ccc(O)cc3)[C@H]2CO1`, the MIC with Escherichia coli [3] (setting [12]) came to 8 µg/mL (≈ 23 µM); in the data set on Streptococcus pneumoniae [5] (setting [14]), 0.13 µg/mL (≈ 0.374 µM); with Proteus mirabilis (setting [11]), 4 µg/mL (≈ 11.5 µM); in the data set on Haemophilus influenzae, 8 µg/mL (≈ 23 µM); with Streptococcus pneumoniae [1], 0.13 µg/mL (≈ 0.374 µM); in the data set with Escherichia coli [2] (setting [12]), 8 µg/mL (≈ 23 µM). The MIC with Staphylococcus aureus is 1 µg/mL (≈ 2.88 µM); in the data set on Enterococcus faecalis, 16 µg/mL (≈ 46.1 µM); in the data set with Klebsiella pneumoniae (setting [13]) it was 8 µg/mL (≈ 23 µM); with Streptococcus pyogenes it was 0.13 µg/mL (≈ 0.374 µM). Further, the ED50 in the data set with Escherichia coli [4] was determined as 11 mg/kg; with Streptococcus pneumoniae [6] it was 2.1 mg/kg.

As usually defined, the Cmax is the highest concentration seen after dosing. The half-life is how long it takes for the measured level to halve. Turning to `C=CCC1=C(C(=O)O)N2C(=O)[C@@H](NC(=O)[C@H](N)c3ccc(O)cc3)[C@H]2CO1`, the MIC came to 4 µg/mL (≈ 10.7 µM) in the data set on Escherichia coli [3] (setting [12]); 0.016 µg/mL (≈ 0.0429 µM) with Streptococcus pneumoniae [5] (setting [14]); 1 µg/mL (≈ 2.68 µM) with Proteus mirabilis (setting [11]); 2 µg/mL (≈ 5.36 µM) with Haemophilus influenzae; 0.03 µg/mL (≈ 0.0804 µM) in the data set with Streptococcus pneumoniae [1]; 2 µg/mL (≈ 5.36 µM) in the data set with Escherichia coli [2] (setting [12]). Also, the MIC was 0.13 µg/mL (≈ 0.348 µM) with Staphylococcus aureus, 1 µg/mL (≈ 2.68 µM) in the data set on Enterococcus faecalis, 16 µg/mL (≈ 42.9 µM) in the data set with Klebsiella pneumoniae (setting [13]) and 0.008 µg/mL (≈ 0.0214 µM) in the data set on Streptococcus pyogenes. Also, the results for the ED50 in the data set on Escherichia coli [4] and with Streptococcus pneumoniae [6] were 9.2 mg/kg and 1 mg/kg, respectively. Further, the highest level in [7] (Cmax) was 31000 ng/mL. Besides, the “Urinary recovery (% of dose, 0-6 h)” value in the data set filed under Mus musculus [8] amounted to 46%. In the data set on Mus musculus [9], this molecule registered an AUC of 32. Also, in data set [10], the half-life stood at 32 min.

As for `C/C=C/C1=C(C(=O)O)N2C(=O)[C@@H](NC(=O)[C@H](N)c3ccc(O)cc3)[C@H]2SC1.O` (relative stereo; 56) [CEFPROZIL, (E)-], the MIC with Escherichia coli [3] turned out to be 2 µg/mL; against Streptococcus pneumoniae [5], 0.016 µg/mL; against Proteus mirabilis, 0.25 µg/mL; with Haemophilus influenzae it was 2 µg/mL; in the data set with Streptococcus pneumoniae [1], 0.03 µg/mL; in the data set with Escherichia coli [2], 1 µg/mL. Moreover, the MIC was 0.13 µg/mL with Staphylococcus aureus, 2 µg/mL in the data set with Enterococcus faecalis, 2 µg/mL in the data set with Klebsiella pneumoniae and 0.016 µg/mL in the data set with Streptococcus pyogenes. Further, the ED50 with Escherichia coli [4] was 1.2 mg/kg; in the data set on Streptococcus pneumoniae [6] it was 0.4 mg/kg. Moreover, in data set [7], the maximum concentration (Cmax) stood at 46000 ng/mL. The “Urinary recovery (% of dose, 0-6 h)” value in the data set listed under Mus musculus [8] is listed as 85%. This molecule also yielded an AUC in the data set on Mus musculus [9] of 42. Also, the half-life in [10] amounted to 29 min.
